Data: ChEMBL document CHEMBL1153287, “First small molecular inhibitors of T. brucei dolicholphosphate mannose synthase (DPMS), a validated drug target in African sleeping sickness” (Bioorg Med Chem Lett, 2009)
Active and inactive are the calls of the source. No cut-off for these calls is given here.

Assays:
[1] = system: Trypanosoma brucei; assay: Inhibition of glycosylphosphatidylinositol anchor biosynthesis in Trypanosoma brucei 117 cell-free system assessed as reduction of Manalpha1-4GlcNH2-PI formation; type: functional
How it was run: (§1)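 Cell-free GPI synthesis using bloodstream T. brucei variant 117 membranes, 1 × 10^7 cell equivalents per assay. Membranes washed in Hepes pH 7.4/KCl/MgCl2 buffer with TLCK and leupeptin. Reaction in buffer with MnCl2, tunicamycin and dithiothreitol. Labelled with GDP-[3H]Man plus 1 mM UDP-GlcNAc. Inhibitor in DMSO, 1 mM final.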

[2] = system: Trypanosoma brucei; assay: Inhibition of glycosylphosphatidylinositol anchor biosynthesis in Trypanosoma brucei 117 cell-free system assessed as reduction of Manalpha1-6Manalpha1-4GlcNH2-PI formation formation; type: functional; how it was run: as §1
[3] = system: Trypanosoma brucei; assay: Inhibition of glycosylphosphatidylinositol anchor biosynthesis in Trypanosoma brucei 117 cell-free system assessed as reduction of Manalpha1-2Manalpha1-6Manalpha1-4GlcNH2-PI formation; type: functional; how it was run: as §1
[4] = system: Trypanosoma brucei; assay: Antitrypanosomal activity against Trypanosoma brucei 427; type: functional; conditions: read-out: ED50 (the source's name)
How it was run: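 Bloodstream-form T. brucei strain 427 in culture; viability read by Alamar Blue; ED50 in μM; each experiment run at least in duplicate.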

[5] = Cytotoxicity against human HeLa cells by alamar blue assay; type: cell-based; conditions: read-out: ED50 (the source's name)
How it was run: (§2)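 HeLa cells treated at 0.1 and 1.0 mM final; viability by Alamar Blue; inhibition expressed relative to a DMSO-only control.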

[6] = system: Trypanosoma brucei; assay: Inhibition of Trypanosoma brucei DPMS expressed in Escherichia coli assessed as residual enzyme activity at 1 mM relative to untreated control
How it was run: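 Recombinant full-length membrane-bound T. brucei DPMS in E. coli membranes (70 ng/ml total protein). Buffer: 50 mM Na–Hepes pH 7.4, 25 mM KCl, 5 mM MgCl2, 5 mM MnCl2, 0.1% n-octyl-glucopyranoside. Substrates: dehydrofarnesol-phosphate and GDP-[3H]Man. Inhibitor at 1 mM; 10 min at 30 °C. Lipids extracted in CHCl3:MeOH, butanol phase counted. Activity relative to a no-inhibitor control.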

[7] = system: Trypanosoma brucei; assay: Inhibition of Trypanosoma brucei 117 DPMS-mediated glycosylphosphatidylinositol anchor biosynthesis assessed as reduction of dolicholphosphate-mannose formation; how it was run: as §1
[8] = system: Trypanosoma brucei; assay: Inhibition of glycosylphosphatidylinositol anchor biosynthesis in Trypanosoma brucei 117 cell-free system assessed as reduction of Manalpha1-2Manalpha1-6Manalpha1-4GlcNH2-(acyl)PI formation; type: functional; how it was run: as §1
[9] = system: Trypanosoma brucei; assay: Inhibition of glycosylphosphatidylinositol anchor biosynthesis in Trypanosoma brucei 117 cell-free system assessed as reduction of ethanolamine-P-Manalpha1-2Manalpha1-6Manalpha1-4GlcNH2-PI formation; type: functional; how it was run: as §1
[10] = Cytotoxicity against human HeLa cells assessed as growth inhibition at 1 mM by alamar blue assay; type: cell-based; how it was run: as §2

Row | Compound | inhibition [1] | inhibition [2] | inhibition [3] | EC50 [4] | CC50 [5] | Activity [6] | inhibition [7] | inhibition [8] | inhibition [9] | inhibition at 1000 µM [10]
1 | O=C(O)CN1C(=O)/C(=C/c2ccc(OCc3ccccc3)c(OCc3ccccc3)c2)SC1=S | Active | Active | Active | 492 µM | > 1000 µM | 20% | Active | Active | Active | 
2 | O=C(O)CN1C(=O)/C(=C/c2ccc(Cl)cc2)SC1=S |  |  |  | 398 µM |  | 86% |  |  |  | 
3 | O=C(O)CN1C(=O)/C(=C/c2ccc(OCc3ccccc3)cc2)SC1=S | Active | Active | Active | 338 µM | > 1000 µM | 10% | inactive | Active | Active | 20%
4 | O=C(O)CN1C(=O)/C(=C/c2ccccc2)SC1=S |  |  |  | 232 µM | > 1000 µM | 42% |  |  |  | 
5 | C#Cc1ccc(/C=C2\SC(=S)N(CC(=O)O)C2=O)cc1 |  |  |  | > 1000 µM |  | 94% |  |  |  | 20%
6 | O=C(O)CN1C(=O)/C(=C/c2cccc(O)c2)SC1=S |  |  |  | 345 µM |  | 90% |  |  |  | 
7 | N#Cc1ccc(/C=C2\SC(=S)N(CC(=O)O)C2=O)cc1 |  |  |  | 244 µM |  | 73% |  |  |  | 
8 | O=C(O)CN1C(=O)/C(=C/c2ccccc2O)SC1=S | Active | Active | Active | 107 µM | > 1000 µM | 23% | inactive | Active | Active | 
9 | O=C(O)CN1C(=O)/C(=C/c2ccc(O)cc2)SC1=S | Active | Active | Active | 427 µM | > 1000 µM | 70% | Active | Active | Active | 
10 | O=C(O)CN1C(=O)/C(=C/c2cccc(OCc3ccccc3)c2)SC1=S |  |  |  | 96 µM | > 1000 µM | 23% |  |  |  | 
